Results as given in ChEMBL document CHEMBL1144469, “Comprehensive analysis of the effects of ordinary nutrients on hepatitis C virus RNA replication in cell culture” (Antimicrob Agents Chemother, 2007).
Activity calls are given as the source filed them. The rule behind the calls is not given here.

Legend:
Hepatitis C virus [1] = test: Enhancement of HCV RNA replication in OR6 cells after 72 hrs by luciferase reporter assay; format: functional, organism-based; settings: Hepacivirus hominis
In short: (§1)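 OR6 cells (HuH-7 carrying genome-length HCV-O genotype 1b RNA with a Renilla luciferase-NeoR fusion) are seeded in triplicate, 1.0–1.5 × 10^4 per well, and grown 24 h. Nutrients are then added for 72 h, or 24 h in the time course. Renilla luciferase is read from cell lysates and expressed as % of untreated cells. Liposoluble nutrients are carried in DMSO or ethanol at 0.1% final. EC50 is obtained by sigmoid regression.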

Hepatitis C virus [2] = test: Antiviral activity against HCV assessed as inhibition of HCV RNA replication in OR6 cells after 72 hrs by luciferase reporter assay; format: functional, organism-based, Hepacivirus hominis; settings: OR6, 72 h; in short: as §1
Hepatitis C virus [3] = test: Antiviral activity against HCV assessed as inhibition of HCV RNA replication in OR6 cells after 24 hrs by luciferase reporter assay; format: functional, organism-based; settings: Hepacivirus hominis; in short: as §1
[4] = Cytotoxicity against human OR6 cells after 72 hrs; format: cell-based; settings: or6, 72 h
In short: (§2)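 For viability, OR6 cells are plated in triplicate and grown 24 h: 4.5–5 × 10^4 cells (72 h assay) or 1–1.5 × 10^4 cells (120 h assay). Nutrients are then applied for 72 or 120 h. Viable cells are counted by trypan blue exclusion and expressed as % of the untreated cell number.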

Hepatitis C virus [5] = test: Antiviral activity against HCV assessed as suppression of HCV RNA replication in ORN/C-5B/KE/poly cells after 72 hrs by luciferase reporter assay; format: functional; settings: Hepacivirus hominis
In short: (§3)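 Polyclonal HuH-7 lines carrying either genome-length (ORN/C-5B/KE/poly) or subgenomic (ORN/3-5B/KE/poly) HCV-O genotype 1b RNA with a Renilla luciferase reporter are kept in DMEM with 10% FBS and G418 300 μg/ml. They are treated as in the OR6 assay for 72 h. Renilla luciferase is then measured and expressed as % of untreated cells.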

Hepatitis C virus [6] = test: Antiviral activity against HCV assessed as suppression of HCV RNA replication in ORN/3-5B/KE/poly cells after 72 hrs by luciferase reporter assay; format: functional, organism-based; settings: Hepacivirus hominis; in short: as §3
[7] = Cytotoxicity against human OR6 cells after 120 hrs by cell viability assay; format: cell-based; settings: or6, 120 h; in short: as §2
[8] = Cytotoxicity against human OR6 cells after 120 hrs; format: cell-based; settings: or6, 120 h; in short: as §2
Hepatitis C virus [9] = test: Antiviral activity against HCV assessed as inhibition of HCV RNA replication in OR6 cells at 50 uM after 120 hrs by luciferase reporter assay; format: functional, Hepacivirus hominis; settings: OR6, 120 h
In short: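 The time course uses OR6 cells (HuH-7, genome-length HCV genotype 1b RL reporter), 0.5 × 10^4 cells per well in triplicate, grown 24 h before exposure. Treatment runs 120 h at the stated 50 μM. Renilla luciferase activity in lysates is given as % of untreated control.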

Hepatitis C virus [10] = test: Enhancement of HCV RNA replication in ORN/3-5B/KE/poly cells after 72 hrs by luciferase reporter assay; format: functional, organism-based; settings: Hepacivirus hominis; in short: as §3
Hepatitis C virus [11] = test: Enhancement of HCV RNA replication in ORN/C-5B/KE/poly cells after 72 hrs by luciferase reporter assay; format: functional, organism-based; settings: Hepacivirus hominis; in short: as §3

With CC1=C(/C=C/C(C)=C/C=C/C(C)=C/CO)C(C)(C)CCC1 as the compound, how does the Activity (Hepatitis C virus [1]) read?
Its Activity is “Active”.

With O=C1O[C@H]([C@@H](O)CO)C(O)=C1O as the compound, how does the Activity (Hepatitis C virus [1]) read?
The Activity was “Active”.

For O=[Se](=O)(O)O, which Activity (Hepatitis C virus [1]) is on record?
The Activity was “Active”.

With CCCCC/C=C\C/C=C\C/C=C\C/C=C\CCCC(=O)O [ARACHIDONIC ACID] as the compound, how does the EC50 (Hepatitis C virus [2]) read?
Its EC50 is 22.1 µM.

For CC1=C(/C=C/C(C)=C/C=C/C(C)=C/C=C/C=C(C)/C=C/C=C(C)/C=C/C2=C(C)CCCC2(C)C)C(C)(C)CCC1 [BETA CAROTENE], which Activity (Hepatitis C virus [3]) is on record?
Its Activity is “Active”.

What about the Activity [4] of the same compound?
Its Activity is “Non-toxic”.

And the Activity (Hepatitis C virus [5])?
The Activity was “Active”.

What about the Activity (Hepatitis C virus [6]) of the same compound?
Its Activity is “Active”.

And the EC50 (Hepatitis C virus [2])?
The EC50 was 6.3 µM.

What about the Activity [7] of the same compound?
Its Activity is “Non-toxic”.

What about the Activity [8] of the same compound?
Its Activity is “Non-toxic”.

Which EC50 (Hepatitis C virus [2]) does the source give for CC/C=C\C/C=C\C/C=C\C/C=C\C/C=C\C/C=C\CCC(=O)O [DOCONEXENT] here?
The EC50 was 37 µM.

Which results are given for C=C1CC[C@H](O)C/C1=C/C=C1\CCC[C@]2(C)[C@@H]([C@H](C)/C=C/[C@H](C)C(C)C)CC[C@@H]12 [ERGOCALCIFEROL]?
Activity (Hepatitis C virus [3]): Active; Activity [4]: Non-toxic; Activity (Hepatitis C virus [5]): Active; Activity (Hepatitis C virus [6]): Active; EC50 (Hepatitis C virus [2]): 3.8 µM; Activity [7]: Non-toxic; Activity [8]: Non-toxic

With CC/C=C\C/C=C\C/C=C\C/C=C\C/C=C\CCCC(=O)O [ICOSAPENT] as the compound, how does the EC50 (Hepatitis C virus [2]) read?
Its EC50 is 36.2 µM.

With CCCCC/C=C\C/C=C\CCCCCCCC(=O)O [LINOLEIC ACID] as the compound, how does the Activity [4] read?
Its Activity is “Non-toxic”.

What about the inhibition at 50 µM (Hepatitis C virus [9]) of the same compound?
Its inhibition at 50 µM is 90%.

And the Activity (Hepatitis C virus [5])?
Its Activity is “Active”.

And the Activity (Hepatitis C virus [6])?
Its Activity is “Active”.

What about the EC50 (Hepatitis C virus [2]) of the same compound?
Its EC50 is 20.2 µM.

What about the Activity [7] of the same compound?
Its Activity is “Non-toxic”.

And the Activity [8]?
The Activity was “Non-toxic”.

For VITAMIN E, which Activity (Hepatitis C virus [10]) is on record?
The Activity was “inactive”.

What about the Activity (Hepatitis C virus [1]) of the same compound?
Its Activity is “Active”.

What about the Activity (Hepatitis C virus [5]) of the same compound?
The Activity was “Active”.

And the Activity (Hepatitis C virus [11])?
Its Activity is “Active”.
